The test system of series [1] is L1210. The experiment in a line: Cytotoxicity against mouse L1210 cells by disk diffusion soft agar colony formation assay. Format: functional. Put shortly: (§1)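 Cell-based soft agar disk diffusion assay, applied to extracts, partition fractions and pure compounds. Read-out is the inhibition zone in zone units. The panel covers solid tumour cells (Colon 38, Colon H116, Lung H125), leukaemia cells (L1210, CEM) and normal CFU-GM. A sample counts as solid-tumour selective when the solid tumour zone exceeds the leukaemia or normal cell zone by more than 250 units.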

A short description of series [2]: Cytotoxicity against human CFU-GM cells by disk diffusion soft agar colony formation assay. It is filed as cell-based. In outline: as §1
(In general: In agar diffusion tests the substance spreads into inoculated agar from a disc or well.)

In series [3] the test system is CCRF-CEM. The experiment in a line: Cytotoxicity against human CEM cells by disk diffusion soft agar colony formation assay. It is filed as cell-based. In outline: as §1
Series [4] is described as follows: Cytotoxicity against human H125 cells by disk diffusion soft agar colony formation assay. It is filed as functional. In outline: as §1
The nature of series [5]: Cytotoxicity against mouse CFU-GM cells by disk diffusion soft agar colony formation assay. Format: cell-based. In outline:
as §1

The nature of series [6]: Cytotoxicity against human H116 cells by disk diffusion soft agar colony formation assay. Format: functional. Put shortly: as §1
Series [7] relates to MC-38. The experiment in a line: Cytotoxicity against mouse C38 cells by disk diffusion soft agar colony formation assay. It is filed as functional. Put shortly: as §1
The test system of series [8] is Enterococcus durans. The experiment in a line: Antibacterial activity against Enterococcus durans. It is filed as functional.
Series [9] deals with Staphylococcus epidermidis. The experiment in a line: Antibacterial activity against Staphylococcus epidermidis. It is filed as functional.

The structures appear in SMILES notation. ≈ marks a conversion by molar mass, not a printed value. Starred links: 1 amine or outer side, 2 acyl side, 3 side chain; linkers in the order of their positions; H or OH if unused. Non-standard residues stand in square brackets, D forms with d. Residues, ends and D or L forms follow the SMILES beside them. X1 = CC(C)(O)[C@H](O[*:1])C(=O)[*:2]; dNMeF = CN[C@H](Cc1ccccc1)C(=O)O; Hica(2S) = CC(C)C[C@H](O)C(=O)O; Hiv = CC(C)[C@H](O)C(=O)O; NMeA = CN[C@@H](C)C(=O)O

This is an account of results in ChEMBL document CHEMBL1158099, “A chemical study of cyclic depsipeptides produced by a sponge-derived fungus” (J Nat Prod, 2006).

Take `C[C@H]1CCC/C=C/[C@@H]2C[C@H](O)C[C@H]2[C@H](O)/C=C/C(=O)O1` [BREFELDIN A]: the Activity in [1] is 0 Zone units; in [2], 1000 Zone units; in series [3], 0 Zone units; in series [4], 600 Zone units; in series [5], “Not Active”; in [6], 900 Zone units. The Activity in series [7] turned out to be 150 Zone units.

Usually MIC stands for the least concentration at which growth counts as inhibited. Take `CC(C)C[C@@H]1OC(=O)[C@H](C)NC(=O)[C@H](C(C)C)OC(=O)[C@H](C)N(C)C(=O)[C@@H](C)NC(=O)[C@@H](Cc2ccccc2)N(C)C1=O` [GUANGOMIDE B] (cyclo(A[Hica(2S)][dNMeF][dA][NMeA][Hiv])): the MIC in series [8] and in series [9] was 100 µg/mL (≈ 166 µM) each time.

As to `CC(C)C[C@@H]1OC(=O)[C@H](C)NC(=O)[C@H](C(C)(C)O)OC(=O)[C@H](C)N(C)C(=O)[C@@H](C)NC(=O)[C@@H](Cc2ccccc2)N(C)C1=O` [GUANGOMIDE A] (cyclo(A[Hica(2S)][dNMeF][dA][NMeA][X1])), the Activity was 0 Zone units in [1]; “Not Active” in series [2]; 0 Zone units in series [4]; “Not Active” in [5]; 50 Zone units in series [6]; 0 Zone units in series [7]. Moreover, the MIC in [8] and in [9] was 100 µg/mL (≈ 162 µM) throughout.
